What was measured:
[1] = folding enthalpy; higher = less favourable; fluorescence melt of hairpins on a sequencing array, two-state fit; conditions: sodium 0.088 M
Method in brief: (§1)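 To match UV melts, fitted temperatures were raised by 9.35 °C. These fits were bootstrapped two-state models that gave melting temperature and folding enthalpy, combined by inverse variance over four replicates. The input was normalised Cy3 fluorescence of library hairpins with annealed Cy3 and quencher oligos on a sequenced MiSeq flow cell, imaged in 50 mM Na-HEPES pH 8.0, 25 mM NaCl in 2.5 °C steps up to 60 °C.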

[2] = melting temperature; fluorescence melt of hairpins on a sequencing array, two-state fit, raised by 9.35 °C to match UV melts; conditions: sodium 0.088 M
Method in brief: as §1

Row | Sequence | folding enthalpy [1] [kcal/mol] | Tm [2] [°C]
1 | GGGAACGAAAGTTTGCCC ((((((....)))..))) | -20.8 | 31.8
2 | GCACGAGGAAACTCGTAC (.(((((....))))).) | -12.7 | 38.9
3 | GTTCTACGAAAGTATAAC (((.(((....))).))) | -24 | 34.5
4 | GGCCTTGGAAACAAAGCC (((.(((....))).))) | -25.8 | 38.9
5 | GGATGGGGAAACCTATCC ((((.((....)).)))) | -29.4 | 47.2
6 | GGGCACCGAAAGGTCCC (((.(((....)))))) | -34 | 54.5
7 | GACGTTGGAAACGATGTC (((.(.(....).).))) | -16.9 | 33.4
8 | CGACCCGGAAACGGTCG (((.(((....)))))) | -30.1 | 52.5
9 | GTGATTTCGAAAGAACAC (((..(((....)))))) | -22.9 | 31.3
10 | GGGTCTCCGAAAGGACCC (((..(((....)))))) | -26.5 | 51.4
11 | GCCATATCGAAAGATGGC (((..(((....)))))) | -34.6 | 48.2
12 | GGGTGTGGAAACGTACCC ((((..(....)..)))) | -28.7 | 45.5
13 | GATCCAAATCTGGATC ((((((....)))))) | -33.8 | 47.4
14 | GCGACGTCTCGC ((((....)))) | -13.3 | 54.2
15 | GATCTGGGTTCAGATC ((((((....)))))) | -43.3 | 49.4
16 | GATCAGAACCCTGATC ((((((....)))))) | -39.8 | 47
17 | GATTCGGGAAACCGAATC (((((((....))))))) | -47.5 | 60.4
18 | GCTAACCGAAAGGTAGC (((.(((....)))))) | -31.9 | 55.3
19 | GCATTGCGAAAGCACTGC (((.(((....))).))) | -45.1 | 52.2
20 | GCGGGCATCCGC ((((....)))) | -24.5 | 67
21 | GATCTACCGTTAGATC ((((((....)))))) | -30.5 | 37.8
22 | GAGTGTGGAAACATGCTC (((..((....))..))) | -31.2 | 38.7
23 | GCGATAGTTCGC ((((....)))) | -21.8 | 50.4

Row | Sequence | folding enthalpy [1] [kcal/mol] | Tm [2] [°C]
24 | GAACGACGAAAGTCATTC (((.(((....))).))) | -21.6 | 38.6
25 | GCAAAGCGAAAGCCATGC (((..((....))..))) | -12.3 | 32.2
26 | GGCAAGGCGAAAGCCGCC (((..(((....)))))) | -13.6 | 59.6
27 | GGCGTCGAAAGACGAGCC ((((((....)))..))) | -16.7 | 54
28 | GATGGTGGAAACACCACC (.(((((....))))).) | -13.6 | 44.6
29 | GCAAACGAAAGTTGCTGC ((((((....)))..))) | -22.2 | 54.1
30 | GTATCGGGAAACTGGTAC (((.(.(....).).))) | -17.8 | 32.3
31 | GCGTGGCGAAAGCGTCGC (((..((....))..))) | -22.6 | 58.7
32 | GATCGCATGTGCGATC ((((((....)))))) | -37.8 | 68.3
33 | GCCTGTGGAAACACGGGC (((.(((....))).))) | -41 | 61.9
34 | GTGCCCGAAAGGGCCAC ((((((....))).))) | -7.47 | 57.2
35 | GATCAGAGATCTGATC ((((((....)))))) | -24.3 | 50.1
36 | GCATGCGAAAGCACCTGC ((((((....)))..))) | -10.9 | 33
37 | GATCGGGGAAACCCGACC (.(((((....))))).) | -13.6 | 43.5
38 | GAGTATGGAAACACACTC ((((.((....)).)))) | -24.9 | 31.7
39 | GCTTTGCGAAAGCTTAGC (((..((....))..))) | -16.7 | 55.2
40 | CTGAAGAAATTCAG (((((....))))) | -12.5 | 33.4
41 | GCCGAGCGAAAGCTGGC (((.(((....)))))) | -25.1 | 68.6
42 | GGGTCGGGAAACTGGCCC (((.(.(....).).))) | -35.8 | 50.6
43 | GTTAGGGCGAAAGCCAAC (((..(((....)))))) | -8.42 | 29.3
44 | GCCAGCGGAAACGCCAGC ((..(((....)))..)) | -13.7 | 39
45 | GGTAACGGAAACGCTACC ((((.((....)).)))) | -29.7 | 43.7
46 | GCCAGTCGAAAGACAGGC (((.(((....))).))) | -29.6 | 62.8

Row | Sequence | folding enthalpy [1] [kcal/mol] | Tm [2] [°C]
47 | GTCGCTTCGAAAGAAGAC (((..(((....)))))) | -9.98 | 33.9
48 | GCGACACTCGC ((((...)))) | -18.2 | 53.1
49 | GCGATGGGAAACTGTCGC ((((..(....)..)))) | -47.3 | 49.2
50 | GCAGTAACGAAAGTTTGC (((..(((....)))))) | -21.9 | 37.6
51 | GCCCTCGGAAACGGGGGC ((((.((....)).)))) | -32.7 | 66.9
52 | GCGATCCCGAAAGGGCGC (((..(((....)))))) | -20.6 | 56.3
53 | GCAATGGGAAACCATCGC ((.((((....)))).)) | -28.8 | 42.1
54 | GGTTTGACGAAAGTCACC (((..(((....)))))) | -10.6 | 30.4
55 | GCTGGGACGAAAGTCAGC (((..(((....)))))) | -19.3 | 46.3
56 | GGTGACGCGAAAGCGACC (((..(((....)))))) | -12.1 | 40.4
57 | GTTGCCGAAAGGCCCAAC ((((((....)))..))) | -6.79 | 29.4
58 | GACCAACGAAAGTTAGTC (((.(((....))).))) | -26 | 38.8
59 | CGCGGAACTGTCCGCG ((((((....)))))) | -45.6 | 64.8
60 | GCCCGAGGAAACTCAGGC (((.(((....))).))) | -27.2 | 45.1
61 | CGGCTCGGAAACGACCG (((.(((....)))))) | -31.8 | 50.9
62 | GATCACACGAAAGTGATC (((..(((....)))))) | -34.3 | 48.8
63 | GCAAACGAAAGTTTTTGC ((((((....)))..))) | -16.1 | 35.2
64 | GAAGTTGGAAACGATTTC (((.(.(....).).))) | -20.9 | 36.7
65 | GTTTTCCGAAAGGACAAC (((.(((....))).))) | -25.8 | 41.7
66 | GAGATGAAAATCTC (((((....))))) | -22.2 | 44
67 | GATCTTGTTTAAGATC ((((((....)))))) | -32.1 | 45.8
68 | GTCAGCGAAAGCTTTGAC ((((((....)))..))) | -15.3 | 35
69 | GTTCGGCGAAAGCCTAAC (((.(((....))).))) | -19.2 | 43

Source: the array DNA melting data of Ke et al. (doi:10.1101/2024.01.08.574731)
